Measured values published in PMC10872613 (Journal of immunology (Baltimore, Md. : 1950), 2024).
“Also recorded” adds a separate entry of the source. Read-outs that look alike come from different tables or passages of the source.

What was measured:
[1] = test system: bovine pancreatic trypsin; conditions: concentrations up to 200 μM; cited from earlier work
lectin pathway (LP) = test: LP ELISA; assay type: biochemical, human; conditions: 100 μM A1, C1q-depleted serum, mannan-coated plates
[2] = target: T1, C1s purified from human serum (Homo sapiens, UniProt P09871); test: Native C1s chromogenic ZGR assay; assay type: biochemical
T1 sequence (P09871 16-437 limits assumed): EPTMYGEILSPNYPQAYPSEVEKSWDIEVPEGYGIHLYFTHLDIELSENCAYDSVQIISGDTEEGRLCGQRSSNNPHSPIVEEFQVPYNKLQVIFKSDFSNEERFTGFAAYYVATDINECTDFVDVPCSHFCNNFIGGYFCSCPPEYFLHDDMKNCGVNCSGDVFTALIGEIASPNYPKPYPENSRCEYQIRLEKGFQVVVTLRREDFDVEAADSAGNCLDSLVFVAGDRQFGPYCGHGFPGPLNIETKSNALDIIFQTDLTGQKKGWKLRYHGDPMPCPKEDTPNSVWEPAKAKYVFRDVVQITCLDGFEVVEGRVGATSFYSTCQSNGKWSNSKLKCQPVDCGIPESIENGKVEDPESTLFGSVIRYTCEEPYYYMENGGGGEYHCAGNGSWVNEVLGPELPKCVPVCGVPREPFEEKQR
T1 sequence (P09871 438-688 limits assumed): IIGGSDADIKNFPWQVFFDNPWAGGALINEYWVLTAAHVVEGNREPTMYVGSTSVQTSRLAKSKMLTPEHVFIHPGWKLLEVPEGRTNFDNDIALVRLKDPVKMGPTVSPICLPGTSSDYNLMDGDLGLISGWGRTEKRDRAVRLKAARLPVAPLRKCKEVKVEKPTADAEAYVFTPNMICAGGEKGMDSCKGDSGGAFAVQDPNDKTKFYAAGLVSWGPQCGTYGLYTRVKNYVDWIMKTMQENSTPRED

[3] = test system: CP activation by heparin-induced immune complexes; test: CP activation by heparin-induced immune complexes in whole blood; assay type: cell-based, human; conditions: highest concentration examined (series 1,000 – 10 μM)
How it was run: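 Healthy-donor whole blood was anticoagulated with ACD (1.4 mL per 8.6 mL blood). It was preincubated 30 min at room temperature with buffer, test compound (1000–10 μM) or B. miyamotoi FbpA-C/FbpB-C control proteins (100 μg/mL). Anti-PF4/heparin antibody KKO (50 μg/mL), PF4 (25 μg/mL) and heparin (1 U/mL) were then added, 30 min at 37 °C. Plasma was quenched with 10 mM EDTA, and C5a was measured by sandwich ELISA.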

Factor Xa = Factor Xa chromogenic ZGR assay; assay type: biochemical; conditions: inhibitor 0 to 226 μM
How it was run: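 Buffer: 50 mM HEPES pH 7.4, 140 mM NaCl, 0.025% Tween-20, 5% DMSO, with 0.59 mM DTNB indicator. Thiol release was read chromogenically in microplates.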

classical pathway (CP) = test: CP-specific ELISA; assay type: biochemical, human; conditions: for C4b deposition (CP activity): 100 μM compound, single-concentration screen, 2% human serum
How it was run: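 Wells coated with human IgM received 2% (v/v) complement-preserved human serum with a two-fold test compound series (100–3.1 μM) in HBS++ plus 0.1% gelatin, 1 h at 37 °C. After TBS-T washes, deposited C4b was detected with mouse anti-C4b mAb and HRP anti-mouse IgG. Signals were normalized to uninhibited and serum-free controls. Triplicates were fit to a four-parameter dose-response model.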

thrombin = thrombin (Homo sapiens, UniProt P00734); test: Thrombin chromogenic ZGR assay; assay type: biochemical
How it was run: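 Serum-purified activated thrombin (2.7 nM) was assayed at 25 °C in 50 mM HEPES pH 7.4, 140 mM NaCl, 0.005% Tween-20, 5% DMSO with 0.59 mM DTNB. Initial ZGR hydrolysis rates were measured at four ZGR levels (~Km–9 x Km) × five inhibitor levels (0–~3.4 x Ki). Triplicate data were globally fit to a competitive inhibition model.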

Neutrophil Elastase = test: Neutrophil elastase chromogenic assay; assay type: biochemical, human; conditions: inhibitor 0 to 29.4 μM
How it was run: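 Neutrophil elastase purified from human sputum (6.9 nM) was run at 25 °C with inhibitor 0–29.4 μM and fixed 52 μM methoxysuccinyl-Ala-Ala-Pro-Val-p-nitroanilide (ε400 = 12.3 mM−1 cm−1). Buffer: 50 mM HEPES pH 7.4, 140 mM NaCl, 0.05% Tween-20. Microplate chromogenic read-out.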

Aqueous solubility = assay type: physicochemical; conditions: water
mouse C1s-2SP = target: T2, mouse C1s-2SP (Mus musculus, UniProt Q8CG14); test: Mouse C1s-2SP chromogenic ZGR assay; assay type: biochemical
T2 sequence (Q8CG14 357-423 limits assumed): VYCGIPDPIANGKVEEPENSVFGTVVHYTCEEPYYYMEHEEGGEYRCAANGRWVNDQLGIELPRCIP
T2 sequence (Q8CG14 438-688 limits assumed): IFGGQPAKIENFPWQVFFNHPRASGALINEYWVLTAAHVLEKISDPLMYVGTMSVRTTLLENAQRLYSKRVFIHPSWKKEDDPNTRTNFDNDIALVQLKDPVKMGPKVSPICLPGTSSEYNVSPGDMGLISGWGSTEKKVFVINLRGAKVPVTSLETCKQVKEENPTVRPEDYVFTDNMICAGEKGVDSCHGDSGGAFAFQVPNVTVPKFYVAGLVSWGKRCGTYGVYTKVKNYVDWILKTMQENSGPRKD
How it was run: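 Recombinant mouse C1s-2SP (2.5 nM) was tested at 25 °C in 50 mM HEPES pH 7.4, 140 mM NaCl, 0.005% Tween-20, 5% DMSO, 0.44 mM DTNB. ZGR initial velocities were measured at four substrate levels (~2.3–9.4 x Km) and five inhibitor levels (0–~8.4 x Ki). Triplicate data were globally fit to a competitive inhibition model.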

C1s = target: T3, C1s (Homo sapiens, UniProt P09871); test: Cleavage of C2 by C1s; assay type: biochemical
T3 sequence (P09871 16-437 limits assumed): T1 sequence (P09871 16-437 limits assumed)
T3 sequence (P09871 438-688 limits assumed): T1 sequence (P09871 438-688 limits assumed)
How it was run: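 Serum-derived activated C1s (6.25 nM) was mixed with a two-fold test compound series (100–1.56 μM) in HBS++ and C2 was added (0.5 mg/mL stock), 1 h at 37 °C. Products were separated by SDS-PAGE with Coomassie staining. C2b band density was corrected for total C2 and normalized to a C1s + C2 control. Triplicates were fit to a four-parameter dose-response model.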

Cathepsin-G = test: Cathepsin G chromogenic assay; assay type: biochemical, human; conditions: inhibitor 0 to 29.4 μM; data not shown
How it was run: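 Cathepsin G (9.5 nM) was assayed at 25 °C with inhibitor 0–29.4 μM and fixed 0.92 mM succinyl-Ala-Ala-Pro-Phe-p-nitroanilide (ε400 = 12.3 mM−1 cm−1). Buffer: 50 mM HEPES pH 7.4, 140 mM NaCl, 0.025% Tween-20, 20.7% DMSO. Microplate chromogenic read-out.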

[4] = target: T4, C1r purified from human serum (Homo sapiens, UniProt P00736); test: C1r chromogenic ZGR assay; assay type: biochemical
T4 sequence (P00736 18-463 limits assumed): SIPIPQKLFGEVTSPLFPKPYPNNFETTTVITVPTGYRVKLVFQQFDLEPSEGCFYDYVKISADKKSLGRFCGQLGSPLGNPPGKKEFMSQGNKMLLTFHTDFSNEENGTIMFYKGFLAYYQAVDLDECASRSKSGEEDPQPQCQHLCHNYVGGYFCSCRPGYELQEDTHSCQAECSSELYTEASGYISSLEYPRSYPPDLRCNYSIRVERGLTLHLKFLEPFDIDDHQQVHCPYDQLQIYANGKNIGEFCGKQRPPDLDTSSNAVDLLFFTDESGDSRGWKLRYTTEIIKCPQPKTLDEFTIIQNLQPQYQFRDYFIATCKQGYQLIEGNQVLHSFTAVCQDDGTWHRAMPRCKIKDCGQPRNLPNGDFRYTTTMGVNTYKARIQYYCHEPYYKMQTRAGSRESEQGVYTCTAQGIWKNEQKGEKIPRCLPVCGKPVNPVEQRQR
T4 sequence (P00736 464-705 limits assumed): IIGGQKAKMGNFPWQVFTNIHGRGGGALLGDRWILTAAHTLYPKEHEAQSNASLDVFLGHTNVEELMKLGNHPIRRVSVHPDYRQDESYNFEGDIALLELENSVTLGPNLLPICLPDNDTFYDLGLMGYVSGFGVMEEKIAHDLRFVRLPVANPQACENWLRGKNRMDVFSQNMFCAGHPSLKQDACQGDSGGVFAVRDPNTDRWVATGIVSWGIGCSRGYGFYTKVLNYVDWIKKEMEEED
How it was run: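 Human serum-derived C1r (10 nM) at 25 °C in 50 mM HEPES pH 7.4, 140 mM NaCl, 0.005% Tween-20, 10% DMSO, with 0.44 mM DTNB as indicator. Initial velocities of Z-Gly-Arg-thiobenzyl ester (ZGR) hydrolysis were read at four ZGR levels (~0.1–0.7 x Km) × five inhibitor levels (0–~0.8 x Ki) in microplates. Data (n = 3) were globally fit to a competitive inhibition model.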

C1s-2SP = target: T5, C1s-2SP (Homo sapiens, UniProt P09871); test: C1s-2SP chromogenic ZGR cleavage assay; assay type: biochemical; conditions: for C1s-2SP activity (initial velocity of ZGR cleavage): 100 μM compound, single-concentration screen, compared with mean of library; for loss of activity compared to A1: Ki against human C1s-2SP relative to A1
T5 sequence (P09871 357-423 limits assumed): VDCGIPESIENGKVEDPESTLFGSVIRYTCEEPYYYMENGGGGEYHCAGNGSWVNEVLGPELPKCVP
T5 sequence (P09871 438-688 limits assumed): T1 sequence (P09871 438-688 limits assumed)
How it was run: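 Recombinant human C1s-2SP was expressed in E. coli BL21(DE3), purified by denaturing IMAC, refolded in glutathione redox buffer and isolated by gel filtration. The enzyme (2.4 nM) was run at 25 °C in 50 mM HEPES pH 7.4, 140 mM NaCl, 0.005% Tween-20, 5% DMSO, 0.44 mM DTNB. ZGR initial velocities were read on a 4×5 grid (~0.2–1.2 x Km; inhibitor 0–~2.6 x Ki), n = 3, with a global competitive fit.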

[5] = recombinant human C1s-2SP, competitive inhibition model

Q: With N=C(N)Nc1ccc(C(=O)O)cc1 [4-guanidinobenzoic acid] as the compound, how does the inhibition of trypsin [1] read?
A: Its inhibition of trypsin is “failed to inhibit trypsin”.

Q: What does the source list for N=C(N)c1ccc(N2CCN(c3ccccc3)CC2)nc1 [A1, 6-(4-phenylpiperazin-1-yl)pyridine-3-carboximidamide]?
A: activity against the LP (lectin pathway (LP)): relatively weak activity against the LP compared to the CP; Ki [2]: 5.8 µM; inhibition of C5a generation [3]: ~ 75%; inhibition of Factor Xa (Factor Xa): did not inhibit; C4b deposition (CP activity) (classical pathway (CP)): reduced C4b deposition to less than two standard deviations below the mean; also recorded: essentially complete inhibition of C4b deposition; IC50 (classical pathway (CP); CP ELISA, C4b deposition, A1 100 – 3.1 μM): 22 µM; Ki (thrombin): 51.2 µM; inhibition of Neutrophil Elastase (Neutrophil Elastase): did not inhibit; solubility (Aqueous solubility): ≥ 10 mM; Ki (mouse C1s-2SP): 24.6 µM; IC50 (C1s): ~85 µM; inhibition of Cathepsin-G (Cathepsin-G): did not inhibit; Ki [4]: 842 µM; selectivity C1s over C1r ([4]; ratio of Ki values): ~ 145 fold; Ki (C1s-2SP): 8.5 µM

Q: With O=C(COC(=O)Cn1cnc2scc(-c3cccs3)c2c1=O)Nc1ccc(O)cc1 [B5] as the compound, how does the “C4b deposition (CP activity)” value (classical pathway (CP)) read?
A: The value was “reduced C4b deposition to less than two standard deviations below the mean”.

Q: Which “C1s-2SP activity (initial velocity of ZGR cleavage)” value (shortened to “C1s-2SP activity”) (C1s-2SP) does the source give for I.NC(N)=NCc1ccc(CN2CCc3ccccc32)cc1 [D4] here?
A: The value was “failed to inhibit C1s enzyme activity”.

Q: For COc1ccc(CCNC(N)=NCc2ccc(OCCC(C)C)c(OC)c2)cc1.I [D10], which “C1s-2SP activity” value (C1s-2SP) is on record?
A: Its value is “failed to inhibit C1s enzyme activity”.

Q: For Cl.Cl.NC(N)=NCCCN(Cc1ccc(-c2ccccc2)cc1)S(=O)(=O)CCCN=C(N)N [F2], which “C1s-2SP activity” value (C1s-2SP) is on record?
A: The value was “failed to inhibit C1s enzyme activity”.

Q: For COc1cccc(Oc2ccc(CN=C(N)Nc3ccccc3)cn2)c1.I [H1], which “C1s-2SP activity” value (C1s-2SP) is on record?
A: Its value is “failed to inhibit C1s enzyme activity”.

Q: For O=C(CSc1ncnc2sc(-c3ccccc3)cc12)NC(Cc1c[nH]c2ccccc12)C(=O)O (stereo not drawn) [H9], which “C1s-2SP activity” value (C1s-2SP) is on record?
A: The value was “failed to inhibit C1s enzyme activity”.

Q: Which Ki (C1s-2SP; [5]) does the source give for N=C(N)c1ccc(N2CCN(c3cccc(F)c3)CC2)nc1 [meta-fluorine A1 analog] here?
A: The Ki was 19.5 µM.

Q: For Cc1cccc(N2CCN(c3ccc(C(=N)N)cn3)CC2)c1 [meta-methyl A1 analog], which Ki (C1s-2SP; [5]) is on record?
A: The Ki was 22.6 µM.

Q: Which “loss of activity compared to A1” value (C1s-2SP) does the source give for N=C(N)c1ccc(N2CCN(c3ccc(Cl)cc3)CC2)nc1 [para-chlorine A1 analog] here?
A: Its value is > 10 fold.

Q: With N=C(N)c1ccc(N2CCN(c3ccc(F)cc3)CC2)nc1 [para-fluorine A1 analog] as the compound, how does the “loss of activity compared to A1” value (C1s-2SP) read?
A: The value was > 10 fold.

Q: For N=C(N)c1cccnc1 [pyridine-3-carboximidamide, reference compound], which “inhibition of C1s” value ([2]; concentrations approaching ~375 μM, data not shown) is on record?
A: The value was “failed to detect such inhibition”.
